# Hits are enriched below; roughly 3.7% of the tested compounds scored in any of these assays.
# Kir21 inh: Kir2.1 (mouse) channel inhibition; HEK293-Kir2.1, FluxOR thallium flux fluorescence; stronger effect = lower value; B-score at 10 µM; actives 0.85% (n = 310,000); AID 1672;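 active = fluorescence ratio B-score at or below minus 3 SD of library scores, with starting-brightness B-score within 2 SD, cut at about -4.2 in these data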;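 note: channel flux triggered by added potassium and thallium sulfate stimulus; B-score of peak minus minimum fluorescence over baseline after thallium stimulus; more negative B-score means stronger Kir2.1 block with less thallium influx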
# hERG protect: shields human hERG channel from block by proarrhythmic agents; CHO-hERG, FluxOR thallium flux, dofetilide IC70 present; Q12809; AID 1511; activation (rescue from dofetilide block), less the hit threshold, % at 10 µM; actives 0.51% (n = 310,000);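 active = activation above the mean of controls blocked by dofetilide plus 5 SD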;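 note: thallium influx through hERG after potassium depolarization seen as dye fluorescence rise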
# KCNQ1 act: potentiators or activators of human KCNQ1 potassium channel; P51787; CHO-K1 KCNQ1, thallium flux FluxOR fluorescence; stronger effect = higher value; B-score at 10 µM; actives 0.35% (n = 310,000); AID 2648;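 active = fluorescence ratio B-score, a plate-corrected score, at least three library SD, with initial intensity B-score within 5 SD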
# Target sequence (P51787 whole entry, looked up): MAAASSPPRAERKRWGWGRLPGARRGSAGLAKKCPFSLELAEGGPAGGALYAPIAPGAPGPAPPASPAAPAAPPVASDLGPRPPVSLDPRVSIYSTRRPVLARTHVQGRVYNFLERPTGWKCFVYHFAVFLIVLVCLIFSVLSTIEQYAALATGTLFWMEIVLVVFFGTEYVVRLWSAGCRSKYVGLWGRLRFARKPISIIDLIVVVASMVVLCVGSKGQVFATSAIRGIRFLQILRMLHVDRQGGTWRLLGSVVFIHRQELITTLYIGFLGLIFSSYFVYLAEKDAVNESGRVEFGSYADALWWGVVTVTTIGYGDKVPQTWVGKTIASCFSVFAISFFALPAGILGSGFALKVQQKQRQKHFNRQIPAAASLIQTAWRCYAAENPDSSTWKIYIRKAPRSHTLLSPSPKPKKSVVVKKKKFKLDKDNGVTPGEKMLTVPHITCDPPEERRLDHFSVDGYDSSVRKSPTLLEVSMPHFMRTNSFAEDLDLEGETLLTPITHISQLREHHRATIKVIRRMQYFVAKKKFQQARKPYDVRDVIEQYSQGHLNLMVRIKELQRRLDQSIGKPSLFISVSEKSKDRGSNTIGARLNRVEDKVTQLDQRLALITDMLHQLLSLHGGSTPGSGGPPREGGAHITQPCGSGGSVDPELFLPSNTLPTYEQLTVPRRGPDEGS
#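 Doses: Single concentration per compound, DMSO matched to controls | Test system: KCNQ1-transfected CHO-K1 cells | Timing: 90 min dye loading and 20 min compound exposure, both at room temperature | Measured by: Kinetic FluxOR thallium fluorescence, 10-s 1-Hz baseline, 110-s post-stimulus read | Medium: Assay buffer with matched DMSO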
# KCNK3 inh: human KCNK3 channel inhibition, primary screen | B-score at 10 µM | CHO-KCNK3 thallium flux, FluxOR fluorescence; stronger effect = lower value | O14649 | actives 0.84% (n = 340,000);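 active = B-score under library mean minus 4 SD, starting fluorescence ratio at most library mean plus 5 SD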;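 note: more negative B-score means stronger inhibition of thallium flux through KCNK3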
# KCNK9 inh: human KCNK9 channel inhibition; actives 1.2% (n = 310,000); B-score at 10 µM; HEK293 KCNK9, FluxOR thallium flux fluorescence; stronger effect = lower value; AID 488922; Q9NPC2;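 active = ratio B-score over 3 SD below the library mean, with starting fluorescence within 5 SD of its mean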;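 note: negative B-score means less thallium flux so channel inhibition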
# KCNQ1 block: blocks the human KCNQ1 potassium channel | actives 1.3% (n = 310,000) | B-score at 10 µM | CHO-K1 KCNQ1, FluxOR thallium flux fluorescence; stronger effect = higher value;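 active = compounds whose thallium flux B-score, printed positive for inhibition, exceeds three library SD while starting fluorescence stays within three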;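 note: channel opened by potassium depolarization with thallium stimulus after 20 min compound exposure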
# KCNK9 inh conf: human KCNK9 inhibitor confirmation | shares compounds with KCNK9 inh | HEK293 KCNK9 cells, FluxOR thallium flux fluorescence | inhibition, % at 10 µM | actives 43% (n = 4,900);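 active = thallium signal inhibited by more than 5 SD of the compound-free buffer control wells, on both duplicate plates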;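 note: 0% = assay buffer control wells without compound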
# Kir21 sel: tests whether KCNK9 modulators also affect mouse Kir2.1; shares compounds with KCNK9 inh; Kir2.1 cells, FluxOR thallium flux fluorescence; inhibition, % at 10 µM; actives 4% (n = 4,900); AID 492993;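 active = thallium signal drop more than 5 SD beyond the mean of the no-compound control wells, seen in both duplicate plates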;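 note: signal is fluorescence rise after thallium addition divided by baseline fluorescence; plate controls were assay buffer only for no effect and full block by chlorpromazine control for full effect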
# HEK293 Tl ctr: non-induced cell nonspecific activity of KCNK9 modulators; shares compounds with KCNK9 inh; inhibition, % at 10 µM; AID 492997; actives 40% (n = 4,900); non-induced KCNK9-HEK293, FluxOR thallium flux;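 active = thallium signal drop beyond 5 SD of the untreated control mean, on both duplicate plates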;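 note: plate controls were buffer only IC0 wells for no effect and SID17386958 at its maximal inhibitory level for full effect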
# KCNK3 confirm: confirmation of human KCNK3 two-pore domain potassium channel inhibitors. shares compounds with KCNK3 inh. CHO-KCNK3 thallium flux, FluxOR fluorescence; 0% buffer, 100% carvedilol maximal block. actives 99% (n = 2,400). AID 651638. ratio percent of control, % at 10 µM;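 active = ratio percent of control, averaged over triplicates, above buffer control mean plus 5 SD, cut at about 64% in these data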;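 note: ratio is the fluorescence rise from min to max over baseline after thallium stimulus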
# KCNK3 uninduced: KCNK3 inhibitor counter-screen hit in non-induced cells. shares compounds with KCNK3 inh. non-induced KCNK3 parental cells, FluxOR thallium flux; stronger effect = lower value. thallium flux ratio (lower = more inhibition) at 10 µM. actives 40% (n = 2,400). AID 651747;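 active = thallium flux ratio, averaged over three wells, more than 5 SD below the buffer control mean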;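 note: host cells are CHO cells without KCNK3 induction; ratio is peak minus trough fluorescence over baseline then normalized to buffer controls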
# Numbers without * were called inactive; i = inactive; . = no result given; ! = not active in a repeat.
SMILES,Kir21 inh,hERG protect,KCNQ1 act,KCNK3 inh,KCNK9 inh,KCNQ1 block,KCNK9 inh conf,Kir21 sel,HEK293 Tl ctr,KCNK3 confirm,KCNK3 uninduced
O=C(Nc1cccc(-c2nnc(-c3ccco3)o2)c1)C(c1ccccc1)c1ccccc1,-1.8,-15,i,-13*,-20*,10*,72%*,i,30%*,135*,0.11*
Cc1ccc(NC(=O)c2cccc3c2C(=O)N(C2CCCCC2)C3)cc1,0.99,-10,i,-9.4*,-9.6*,i,32%*,i,26%*,117*,i
O=C(COC(=O)c1ccccc1NC(=O)c1ccccc1)c1ccc([N+](=O)[O-])cc1,-0.73,-7,i,-9.6*,-14*,i,73%*,i,34%*,104*,i
CCc1noc(C)c1C(=O)N1CCSC1=Nc1cccc(Cl)c1C,-3.5,-17,i,-11*,-8.9*,6*,64%*,i,42%*,113*,i
CCCN(CC(=O)Nc1ccccc1C)C(=O)COc1ccc2c(c1)CCC2,2,-14,i,i,i,i,.,.,.,.,.
COc1ccc(CSc2nc(C)cc(C)c2S(C)(=O)=O)cc1,-3.6,-4,i,-11*,-11*,i,40%*,i,34%*,111*,i
CCOC(=O)Cc1csc(N/N=C\c2ccc(N(C)C)cc2)n1,-2.1,-10,i,i,i,i,.,.,.,.,.
Fc1ccc(C(CCCn2nnc(-c3cccnc3)n2)c2ccc(F)cc2)cc1,0.01,-18,i,-15*,-12*,15*,55%*,i,38%*,148*,i
CCOC(=O)C1CCN(C(=O)COc2cc(C)c(Br)cc2C)CC1,0.92,-8,i,-11*,i,i,i,i,i,78*,i
Cc1ccc(COc2ccccc2-c2cc(C(=O)N/N=C/c3cccnc3)[nH]n2)cc1,-1.7,-15,i,-12*,-19*,i,64%*,i,26%*,118*,i
O=C(CCc1ccc(Oc2cc([N+](=O)[O-])cc([N+](=O)[O-])c2)cc1)N1CCCCC1,-0.53,-4,i,i,i,i,.,.,.,.,.
c1ccc(CN2c3ccccc3-c3nc4ccccc4n3C2c2ccccn2)cc1 (stereo not drawn),-0.37,-30,i,-10*,-14*,i,66%*,i,40%*,123*,i
Cc1cc(C)c(-c2csc(NC(=O)/C=C/c3cccs3)n2)c(C)c1,-0.01,-5,i,i,i,i,i,i,i,.,.
CCOC(=O)N1CCN(c2nc(-c3cccs3)nc3ccccc23)CC1,0.42,-6,i,-10*,-8.9*,i,i,i,i,104*,0.15*
CC1CCC(C(C)C)C(OC(=O)COC(=O)c2cccn2C)C1 (stereo not drawn),-1,-21,i,-8.8*,-13*,i,59%*,i,27%*,108*,i
CN(CC(=O)Nc1ccccc1Cl)C(=O)CSc1nncn1C,1.8,-7,i,i,i,i,.,.,.,.,.
COc1ccc(S(=O)(=O)Cc2ccc(C(=O)N3CCN(c4cccc(C)c4)C(C)C3)o2)cc1 (stereo not drawn),1.3,-2,i,i,i,i,i,i,i,.,.
Cn1cc(S(=O)(=O)N2CCN(c3cccc(Cl)c3)CC2)c(=O)n(C)c1=O,0.54,-10,i,i,i,i,i,i,i,.,.
CCOC(=O)CSc1nc2ccccc2c(=O)n1Cc1ccco1,0.64,-8,i,i,i,i,.,.,.,.,.
COc1ccc(CN2CCNC(=O)C2CC(=O)NCCc2nc(C)c3c(n2)CCC3)cc1C (stereo not drawn),-0.74,-7,i,i,i,i,.,.,.,.,.
COc1ccc(NC2CCCN(C(=O)c3ccc(CSC)o3)C2)cc1OC (stereo not drawn),-0.3,-6,i,i,i,i,.,.,.,.,.
COc1ccc(C)cc1NC(=O)c1nn(-c2ccccc2)cc1OC,0.67,-15,i,i,-18*,i,61%*,i,31%*,130*,0.14*
Cc1cn(C2OC(COC(=O)c3ccccc3)C(OC(=O)c3ccccc3)C2OC(=O)c2ccccc2)c(=O)[nH]c1=O (stereo not drawn),2.8,-17,i,-11*,-10*,i,38%*,i,34%*,103*,0.16*
CCCCCn1nc(C(=O)N(CC)c2c(N)n(CCCC)c(=O)[nH]c2=O)c2ccccc2c1=O,.,.,.,i,.,.,.,.,.,.,.
C=C(C(=O)c1ccccc1)C(NC(C)(C)C)c1ccccc1 (stereo not drawn),.,.,.,i,.,.,.,.,.,.,.
SMILES,Kir21 inh,hERG protect,KCNQ1 act,KCNK3 inh,KCNK9 inh,KCNQ1 block,KCNK9 inh conf,Kir21 sel,HEK293 Tl ctr,KCNK3 confirm,KCNK3 uninduced
COc1ccc(NS(=O)(=O)c2cccc(C(=O)NN=Cc3cc(Br)c(O)c(Br)c3)c2)cc1,.,.,.,i,.,.,.,.,.,.,.
COc1ccc(Cn2nnnc2C(c2ccccn2)N2CCN(c3cc(Cl)ccc3C)CC2)cc1 (stereo not drawn),0.31,-1,i,-9.5*,-11*,i,44%*,i,44%*,101*,i
Cc1nn(-c2ccccc2)c(C)c1/C=N/NC(=O)c1cc(C(C)(C)C)[nH]n1,0.59,-13,i,i,i,i,.,.,.,.,.
Cc1cccc(C2c3[nH]c4ccccc4c3CCN2Cc2cccn2-c2ncccn2)c1 (stereo not drawn),-1.8,-32,i,-14*,-8.5*,i,i,i,32%*,113*,i
Cc1cc(C)cc(OCC(=O)Nc2cccc(-c3nnc(-c4ccco4)o3)c2)c1,0.72,-28,i,-12*,-10*,i,44%*,i,60%*,115*,i
N#CC1=C2N=C(N)c3ccccc3N2C2=C(C(=O)CCC2)C1c1ccccc1F (stereo not drawn),0.95,-10,i,i,i,i,.,.,.,.,.
COCc1ccc(C(=O)N2CCCC(C(=O)c3ccc(SC)cc3)C2)s1 (stereo not drawn),-0.54,-2,i,i,i,i,i,i,i,.,.
CC1(C)CC(=O)C2=C(C1)N=C1c3ccccc3C(=O)C1C2c1ccc(Cl)cc1 (stereo not drawn),-0.01,-11,i,-15*,-12*,i,55%*,i,40%*,122*,0.14*
